Laboratory results reported in ChEMBL document CHEMBL1127053, “3,4-Dimethyl-4-(3-hydroxyphenyl)piperidines: opioid antagonists with potent anorectant activity” (J Med Chem, 1993).

Experiments:
[1] = target: Mu-type opioid receptor (Mus musculus) (UniProt P42866); assay: Antagonistic activity towards morphine induced mu-opioid receptor by mouse writhing assay at 1.25 mg/kg subcutaneously; assay type: functional, organism-based; design: dose 1.25 mg/kg
Method in brief: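 Mouse acetic acid writhing: 0.6% acetic acid ip, writhes counted for 10 min starting 5 min after injection. Agonist (morphine 1.25 mg/kg or U50,488 2.5 mg/kg) and antagonist given sc 20 min before acid. 5 mice/point, ≥5 doses varied 2-fold, each mouse used once. AD50 = antagonist dose reducing agonist-induced writhing inhibition to 50%.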

Mu-type opioid receptor = Mu-type opioid receptor (Rattus norvegicus, UniProt P33535); assay: Binding affinity towards mu-opioid receptor by the displacement of [3H]Nal in rat brain homogenates; assay type: tissue-based
Sequence of Mu-type opioid receptor (P33535 whole entry): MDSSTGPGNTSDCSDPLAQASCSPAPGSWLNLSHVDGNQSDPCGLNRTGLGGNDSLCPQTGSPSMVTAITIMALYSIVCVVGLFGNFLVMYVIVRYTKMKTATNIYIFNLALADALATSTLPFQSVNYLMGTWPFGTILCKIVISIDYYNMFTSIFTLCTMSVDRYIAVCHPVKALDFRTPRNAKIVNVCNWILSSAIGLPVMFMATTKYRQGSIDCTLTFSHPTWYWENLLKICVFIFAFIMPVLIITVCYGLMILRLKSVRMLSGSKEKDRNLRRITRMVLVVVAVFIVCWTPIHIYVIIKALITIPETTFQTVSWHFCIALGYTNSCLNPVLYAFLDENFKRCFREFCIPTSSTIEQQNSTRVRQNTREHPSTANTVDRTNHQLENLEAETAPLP

[2] = target: Kappa-type opioid receptor (Mus musculus) (UniProt P33534); assay: Antagonist activity towards U50 488 induced kappa opioid receptor by mouse writhing assay at 2.5 mg/kg subcutaneously; assay type: functional, organism-based; design: dose 2.5 mg/kg
Sequence of Kappa-type opioid receptor (Mus musculus) (P33534 whole entry): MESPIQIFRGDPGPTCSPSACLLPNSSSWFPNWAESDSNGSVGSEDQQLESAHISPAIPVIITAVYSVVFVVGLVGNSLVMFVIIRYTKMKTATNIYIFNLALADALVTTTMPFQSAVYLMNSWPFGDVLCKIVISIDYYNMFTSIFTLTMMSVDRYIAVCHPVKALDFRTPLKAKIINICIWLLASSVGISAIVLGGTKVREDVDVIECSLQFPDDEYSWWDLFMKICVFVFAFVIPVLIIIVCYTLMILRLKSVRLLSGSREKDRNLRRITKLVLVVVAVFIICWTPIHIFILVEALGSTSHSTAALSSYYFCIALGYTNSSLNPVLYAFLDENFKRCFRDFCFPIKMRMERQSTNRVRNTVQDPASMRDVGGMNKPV
Method in brief: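 Mouse acetic acid writhing: 0.6% acetic acid ip, writhes counted for 10 min starting 5 min after injection. 5 mice/point, ≥5 doses varied 2-fold, each mouse used once. AD50 = antagonist dose reducing agonist-induced writhing inhibition to 50%.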

[3] = target: Kappa-type opioid receptor (Rattus norvegicus) (UniProt P34975); assay: Antagonism of bremazocine induced kappa receptor diuresis in rats at a concentration of 0.08 mg/kg subcutaneously; assay type: functional, organism-based; design: dose 0.08 mg/kg
Sequence of Kappa-type opioid receptor (Rattus norvegicus) (P34975 whole entry): as the sequence (P33534 whole entry) above, with D11E, S17A, S51P, A308V counted along it
Method in brief: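 Male Long-Evans hooded rats (350-500 g), reused no more than twice weekly. Bremazocine 0.08 mg/kg sc, test antagonist sc on the opposite side without delay. Rats housed in metabolism cages; urine volume recorded at 2 and 5 h. 3 rats/dose, doses varied 2-fold. AD50 = dose reducing cumulative 5-h induced urination by 50%.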

Rattus norvegicus [4] = assay: Tested for concentration required to reduce the food consumption by 20 % subcutaneously; assay type: functional
Method in brief: (§1)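 Obese Zucker rats, 3-4 months old, trained to eat only 8 am-4 pm. Groups of 4 (2 male, 2 female), with one saline control group daily. Compound in saline with 10% DMSO, given sc on 3 consecutive days, typical doses 5.0-0.08 mg/kg (0.02-20 in some cases). Intake measured over the first 4 h. ED20 from regression of the linear portion of the dose-response curve.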

[5] = target: Kappa-type opioid receptor (Cavia porcellus, UniProt P41144); assay: Binding affinity towards kappa opioid receptor by displacement of [3H]EKC in guinea pig cortical tissue
Sequence of Kappa-type opioid receptor (P41144 whole entry): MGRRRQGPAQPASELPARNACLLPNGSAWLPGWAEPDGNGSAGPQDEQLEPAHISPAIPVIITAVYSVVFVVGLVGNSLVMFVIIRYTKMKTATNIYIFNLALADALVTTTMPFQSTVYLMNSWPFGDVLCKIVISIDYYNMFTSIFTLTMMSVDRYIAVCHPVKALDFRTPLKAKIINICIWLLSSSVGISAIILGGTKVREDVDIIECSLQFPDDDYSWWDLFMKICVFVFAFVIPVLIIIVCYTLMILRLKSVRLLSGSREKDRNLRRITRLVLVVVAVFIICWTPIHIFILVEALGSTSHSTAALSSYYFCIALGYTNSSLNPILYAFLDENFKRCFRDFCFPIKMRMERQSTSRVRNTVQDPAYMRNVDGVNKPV
Method in brief: (§2)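 Radioligand displacement. Kappa: [3H]EKC, guinea pig cortex, with fentanyl and DADL added to block mu/delta binding. Delta: [3H]DADL, rat brain homogenate.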

[6] = target: Delta-type opioid receptor (Rattus norvegicus, UniProt P33533); assay: Binding affinity towards delta-opioid receptor by displacement of [3H]DADL in rat brain homogenates; assay type: tissue-based; method in brief: as §2
Sequence of Delta-type opioid receptor (P33533 whole entry): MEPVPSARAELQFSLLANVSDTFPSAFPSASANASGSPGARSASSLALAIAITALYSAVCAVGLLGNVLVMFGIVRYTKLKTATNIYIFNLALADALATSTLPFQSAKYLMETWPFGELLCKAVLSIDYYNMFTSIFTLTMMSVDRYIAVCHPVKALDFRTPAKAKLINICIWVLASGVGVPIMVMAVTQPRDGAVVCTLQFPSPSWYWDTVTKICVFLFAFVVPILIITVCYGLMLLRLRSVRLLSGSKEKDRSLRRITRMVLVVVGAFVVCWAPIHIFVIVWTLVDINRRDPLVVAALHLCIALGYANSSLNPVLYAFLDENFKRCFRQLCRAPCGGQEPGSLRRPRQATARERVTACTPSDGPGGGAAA

Rattus norvegicus [7] = assay: Tested for concentration required to reduce the food consumption by 20 % subcutaneously; effect on feeding was minimal and not dose related; assay type: functional; conditions: sc; method in brief: as §1
[8] = target: Kappa-type opioid receptor (Cavia porcellus) (UniProt P41144); assay: Binding affinity towards kappa-opioid receptor by displacement of [3H]EKC in guinea pig cortical tissue at 100 nM
Sequence of Kappa-type opioid receptor (Cavia porcellus) (P41144 whole entry): as the sequence (P41144 whole entry) above
Method in brief: (§3)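 [3H]EKC binding to guinea pig cortical tissue, with fentanyl and DADL present to block mu and delta sites. Percent displacement measured at 10 and 100 nM test compound, run in triplicate.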

[9] = target: Kappa-type opioid receptor (Cavia porcellus) (UniProt P41144); assay: Binding affinity towards kappa-opioid receptor by displacement of [3H]EKC in guinea pig cortical tissue at 10 nM; method in brief: as §3
Rattus norvegicus [10] = assay: Tested for concentration required to reduce the food consumption by 20 % subcutaneously; The maximum effect achievedwas approximately 20% and not dose related; assay type: functional; conditions: sc; method in brief: as §1
[11] = Rattus norvegicus, sc, read-out: ED50

Sequence of Mu-type opioid receptor (Mus musculus) (P42866 whole entry): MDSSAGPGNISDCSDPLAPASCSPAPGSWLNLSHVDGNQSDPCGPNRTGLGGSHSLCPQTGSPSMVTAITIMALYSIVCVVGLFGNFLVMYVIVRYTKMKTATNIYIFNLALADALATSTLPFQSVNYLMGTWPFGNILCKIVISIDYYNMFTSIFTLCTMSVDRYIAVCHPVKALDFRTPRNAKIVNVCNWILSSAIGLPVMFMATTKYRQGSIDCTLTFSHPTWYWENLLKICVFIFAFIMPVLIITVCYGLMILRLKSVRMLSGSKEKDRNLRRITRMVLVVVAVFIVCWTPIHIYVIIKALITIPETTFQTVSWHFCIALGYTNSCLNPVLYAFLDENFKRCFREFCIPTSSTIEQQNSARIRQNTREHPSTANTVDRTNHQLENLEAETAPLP

SMILES	AD50 [1] [mg/kg]	Ki (Mu-type opioid receptor) [nM]	AD50 [2] [mg/kg]	AD50 [3] [mg/kg]	ED50 (Rattus norvegicus [4]; [11]) [mg/kg]	Ki [5] [nM]	other results
C[C@H]1CN(CCC2CCCC2)CC[C@@]1(C)c1cccc(O)c1	0.14	2.3	0.22	0.67	0.34	7.2	
C[C@H]1CN(CCC2CCCCC2)CC[C@@]1(C)c1cccc(O)c1	0.1	0.65	0.12	0.69	3.6	2.3	
CCCCCCN1CC[C@](C)(c2cccc(O)c2)[C@H](C)C1	0.21	5.61	0.29	1.34	1.17		
C=CCN1CC[C@]23c4c5ccc(O)c4O[C@H]2C(=O)CC[C@@]3(O)[C@H]1C5 [NALOXONE]					1.2		
CC(C)CCN1CC[C@@](C)(c2cccc(O)c2)[C@@H](C)C1	0.87	32	0.62	4.5	> 20	70	
C[C@H]1CN(CCCc2cccs2)CC[C@@]1(C)c1cccc(O)c1 (stereo in doubt; 41) [listing 1 of 2 here]							ED50 (Rattus norvegicus [4]): 0.11 mg/kg; Ki [6]: 10.3 nM
CCCCCCN1CC[C@@](C)(c2cccc(O)c2)[C@@H](C)C1 (stereo in doubt; 37) [listing 1 of 2 here]		1.1					ED50 (Rattus norvegicus [4]): 0.19 mg/kg
CC(C)CCCN1CC[C@@](C)(c2cccc(O)c2)[C@@H](C)C1	0.11	0.29	0.073	0.39	2.1	9.6	
C[C@H]1CN(CCC(=O)C2CCCCC2)CC[C@@]1(C)c1cccc(O)c1	0.12	0.34	0.26		0.13	3.9	
C[C@H]1CN(CCCC2CCCC2)CC[C@@]1(C)c1cccc(O)c1	0.12	0.37	0.13	0.79	1.2	3.4	
C[C@@H]1CN(CC[C@@H](O)C2CCCCC2)CC[C@]1(C)c1cccc(O)c1	0.52	2.2	0.52	5.2		14.3	ED50 (Rattus norvegicus [7]): > 1.25 mg/kg
CC(C)CCCCN1CC[C@](C)(c2cccc(O)c2)[C@H](C)C1	0.35	1.36	0.89	4.75	0.14	3.04	
C[C@H]1CN(CCCC2CCCCC2)CC[C@@]1(C)c1cccc(O)c1	0.35	0.49	0.19	1	0.12	2.3	
CCCCCCCN1CC[C@@](C)(c2cccc(O)c2)[C@@H](C)C1	0.21		> 0.64	3.3	0.4		Displacement [8]: 87%; Displacement [9]: 57%
C[C@H]1CN(CCC(O)C2CCCCC2)CC[C@@]1(C)c1cccc(O)c1 (some centres not stated)	0.07	0.29	0.14	0.49	0.05	4.8	
C[C@H]1CN(CC2CCCCC2)CC[C@@]1(C)c1cccc(O)c1	1.1	17	0.47	4.6	> 20	29	
CC(C)C(O)CCN1CC[C@@](C)(c2cccc(O)c2)[C@@H](C)C1 (some centres not stated)	0.14	2.6	0.35	0.17	0.65	6.9	
C[C@H]1CN(CCC(O)c2cccs2)CC[C@@]1(C)c1cccc(O)c1 (some centres not stated)					0.07		
O=C1CC[C@@]2(O)[C@H]3Cc4ccc(O)c5c4[C@@]2(CCN3CC2CC2)[C@H]1O5 [NALTREXONE]							ED50 (Rattus norvegicus [10]): 1.7 mg/kg
C=C1CC[C@@]2(O)[C@H]3Cc4ccc(O)c5c4[C@@]2(CCN3CC2CC2)[C@H]1O5	0.02	0.29	0.14	0.99	1.5	2	Ki [6]: 3.4 nM

SMILES	AD50 [1] [mg/kg]	Ki (Mu-type opioid receptor) [nM]	AD50 [2] [mg/kg]	AD50 [3] [mg/kg]	ED50 (Rattus norvegicus [4]; [11]) [mg/kg]	Ki [5] [nM]	other results
C[C@H]1CN(CC[C@@H](O)C2CCCCC2)CC[C@@]1(C)c1cccc(O)c1	0.03	2.4	0.36	1.1	0.16	11.4	
CCCCCCN1CC[C@@](C)(c2cccc(O)c2)[C@@H](C)C1 (stereo in doubt; 37) [listing 2 of 2 here]	0.26		0.22	0.86			
C[C@H]1CN(CCC(O)C2CCCC2)CC[C@@]1(C)c1cccc(O)c1 (some centres not stated)	0.04	0.41	0.08	0.99	0.09	5.5	
C[C@@H]1CN(CC[C@H](O)C2CCCCC2)CC[C@]1(C)c1cccc(O)c1	0.13		0.24	1.6	0.11	6.5	
CCCCCN1CC[C@@](C)(c2cccc(O)c2)[C@@H](C)C1			0.6		3.8		Displacement [8]: 78%; Displacement [9]: 44%
CC(C)CCCCN1CC[C@@](C)(c2cccc(O)c2)[C@@H](C)C1 (stereo in doubt; 21) [listing 1 of 2 here]		0.46				5.9	ED50 (Rattus norvegicus [4]): 0.06 mg/kg
C[C@H]1CN(CCC2C=CCC2)CC[C@@]1(C)c1cccc(O)c1 (some centres not stated)	0.11	12	0.12	1.4	0.44	1	
C[C@H]1CN(CCCc2cccs2)CC[C@@]1(C)c1cccc(O)c1 (stereo in doubt; 29) [listing 1 of 2 here]					0.07		
CC(C)CCCCN1CC[C@@](C)(c2cccc(O)c2)[C@@H](C)C1 (stereo in doubt; 39) [listing 1 of 2 here]	0.08		0.22	1.31			
C[C@H]1CN(CCCc2cccs2)CC[C@@]1(C)c1cccc(O)c1 (stereo in doubt; 41) [listing 2 of 2 here]				1.18			
CCCCCCN1CC[C@@](C)(c2cccc(O)c2)[C@@H](C)C1 (stereo in doubt; 16)							ED50 (Rattus norvegicus [4]): 0.51 mg/kg
C[C@H]1CN(CCCc2ccccc2)CC[C@@]1(C)c1cccc(O)c1			5.3		1.3		
C[C@H]1CN(CCC(O)c2ccccc2)CC[C@@]1(C)c1cccc(O)c1 (some centres not stated)	0.05	1	0.92	2.5	0.5		
C[C@H]1CN(CCCc2cccs2)CC[C@@]1(C)c1cccc(O)c1 (stereo in doubt; 29) [listing 2 of 2 here]	0.22			1			
C[C@H]1CN(CCCc2ccsc2)CC[C@@]1(C)c1cccc(O)c1	0.12		0.24	1.9	0.06		
C[C@H]1CN(C)CC[C@@]1(C)c1cccc(O)c1			> 5	> 5	4.1		
C[C@@H]1CN(CCCc2cccs2)CC[C@]1(C)c1cccc(O)c1	0.24		0.65	1.66	0.4		
CC(C)CCCCN1CC[C@@](C)(c2cccc(O)c2)[C@@H](C)C1 (stereo in doubt; 39) [listing 2 of 2 here]		0.89				1.91	ED50 (Rattus norvegicus [4]): 0.14 mg/kg
CC(C)CCCCN1CC[C@@](C)(c2cccc(O)c2)[C@@H](C)C1 (stereo in doubt; 21) [listing 2 of 2 here]	0.58		0.24	0.39			
C=C(C)CCCN1CC[C@@](C)(c2cccc(O)c2)[C@@H](C)C1	0.077	0.17	0.095	0.39	0.29	21	
